In ChEMBL document CHEMBL4130532, “Camellianols A-G, Barrigenol-like Triterpenoids with PTP1B Inhibitory Effects from the Endangered Ornamental Plant Camellia crapnelliana” (J Nat Prod, 2017) one finds viability and IC50 data, which are given here for 18 molecules.

Data set [1] is described as follows: Cytotoxicity against human L02 cells assessed as cell viability at 10 uM after 24 hrs by MTS assay relative to control. As to conditions: read-out: Activity. It counts as cell-based. In outline: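 Human […] L02 cells were seeded and cultured overnight, then exposed to the compound at varying concentrations for 24 h. Medium containing the water-soluble tetrazolium MTS reagent was added, and the cells were incubated at 37 °C for 2 h to read out viability.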

Data set [2] concerns the target T1, Tyrosine-protein phosphatase non-receptor type 1 (Homo sapiens, UniProt P18031).
T1 sequence (P18031 whole entry): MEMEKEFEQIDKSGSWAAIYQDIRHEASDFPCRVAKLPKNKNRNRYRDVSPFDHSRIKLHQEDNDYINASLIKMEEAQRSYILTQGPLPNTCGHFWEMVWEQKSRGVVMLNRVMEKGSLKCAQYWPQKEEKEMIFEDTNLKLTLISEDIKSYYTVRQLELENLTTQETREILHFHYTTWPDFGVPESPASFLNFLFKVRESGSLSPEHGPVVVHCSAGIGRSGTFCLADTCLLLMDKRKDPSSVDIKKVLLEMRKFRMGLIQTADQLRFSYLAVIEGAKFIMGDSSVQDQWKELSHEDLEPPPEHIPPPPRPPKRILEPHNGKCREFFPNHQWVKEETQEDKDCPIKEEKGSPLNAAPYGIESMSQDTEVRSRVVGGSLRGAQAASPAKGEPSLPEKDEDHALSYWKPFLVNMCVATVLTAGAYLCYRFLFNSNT
Kind of data set: Inhibition of recombinant human GST-tagged PTP1B catalytic domain expressed in Escherichia coli BL21 using para-nitrophenyl phosphate as substrate.

A word on the IC50: it is the concentration that inhibits the measured activity by half. For `C/C=C(/C)C(=O)O[C@H]1CC(C)(C)C[C@H]2C3=CC[C@@H]4[C@@]5(C)CC[C@H](O)C(C)(C)[C@@H]5CC[C@@]4(C)[C@]3(C)[C@@H](O)[C@@H](O)[C@@]12CO`, the viability at 24 h, 10 µM in data set [1] is more than 90%. Further, in data set [2], the IC50 is 2.56 µM. Regarding `CC(C)(O)[C@@H]1CC[C@]2(C)CC[C@]3(C)C(CC[C@@H]4[C@@]5(C)CC[C@H](O)C(C)(C)[C@@H]5CC[C@]43C)[C@H]12` (stereo not given in full), in data set [1], the viability at 24 h, 10 µM was more than 90%. The IC50 in data set [2] turned out to be 12.4 µM. As for `CC(=O)O[C@@H]1[C@H](O)[C@]2(C)C(=CC[C@@H]3[C@@]4(C)CC[C@H](O)C(C)(C)[C@@H]4CC[C@]32C)[C@@H]2CC(C)(C)C[C@H](O)[C@]12CO`, in data set [1], the viability at 24 h, 10 µM is more than 90%. Also, in data set [2], the IC50 is 47.4 µM.

Turning to `CC1(C)CC[C@]2(CO)[C@H](O)[C@H](O)[C@]3(C)C(=CC[C@@H]4[C@@]5(C)CC[C@H](O)C(C)(C)[C@@H]5CC[C@]43C)[C@@H]2C1`, the viability at 24 h, 10 µM in data set [1] is more than 90%. The 50% inhibitory concentration (IC50) in data set [2] was determined as 14.4 µM.

Regarding `CC1(C)CC[C@]2(C)CC[C@@]3(C)[C@]4(C)CC[C@H]5C(C)(C)[C@@H](O)CC[C@]5(C)[C@H]4[C@H](O)C(=O)[C@]3(O)[C@@H]2C1`, the viability at 24 h, 10 µM in data set [1] is more than 90%. Moreover, in data set [2], the IC50 is 1.34 µM.

In the case of `C/C=C(/C)C(=O)OC[C@@]12[C@H](O)[C@H](O)[C@]3(C)C(=CC[C@@H]4[C@@]5(C)CC[C@H](O)C(C)(C)[C@@H]5CC[C@]43C)[C@@H]1CC(C)(C)C[C@@H]2O`, the viability at 24 h, 10 µM in data set [1] is more than 90%. Further, the IC50 in data set [2] stood at 11.1 µM.

As to `CC1(C)C[C@H](O)[C@]2(CO)[C@H](O)[C@H](O)[C@]3(C)C(=CC[C@@H]4[C@@]5(C)CCC(=O)C(C)(C)[C@@H]5CC[C@]43C)[C@@H]2C1`, in data set [1], the viability at 24 h, 10 µM is more than 90%. Further, the 50% inhibitory concentration (IC50) in data set [2] amounted to 49.4 µM. Consider `CC1(C)C[C@H](O)[C@]2(CO)[C@H](O)C[C@]3(C)C(=CC[C@@H]4[C@@]5(C)CC[C@H](O)C(C)(C)[C@@H]5CC[C@]43C)[C@@H]2C1`, for which the viability at 24 h, 10 µM in data set [1] is more than 90%. Further, the 50% inhibitory concentration (IC50) in data set [2] amounted to 8.93 µM. For `C/C=C(/C)C(=O)O[C@H]1CC(C)(C)C[C@H]2C3=CC[C@@H]4[C@@]5(C)CC[C@H](O)C(C)(C)[C@@H]5CC[C@@]4(C)[C@]3(C)[C@@H](O)[C@@H](OC(C)=O)[C@@]12CO`, the viability at 24 h, 10 µM in data set [1] is more than 90%. In data set [2], the concentration for half-maximal inhibition (IC50) was 4.87 µM. In the case of `C/C=C(/C)C(=O)O[C@H]1CC(C)(C)C[C@H]2C3=CC[C@@H]4[C@@]5(C)CC[C@H](O)C(C)(C)[C@@H]5CC[C@@]4(C)[C@]3(C)[C@@H](OC(C)=O)[C@@H](O)[C@@]12CO`, the viability at 24 h, 10 µM in data set [1] is more than 90%. The IC50 in data set [2] was 7.4 µM. In the case of `CC(=O)O[C@@H]1C[C@]2(C)C(=CC[C@@H]3[C@@]4(C)CC[C@H](O)C(C)(C)[C@@H]4CC[C@]32C)[C@@H]2CC(C)(C)C[C@H](O)[C@]12CO`, the viability at 24 h, 10 µM in data set [1] is more than 90%. In data set [2], the IC50 is 10.2 µM. In the case of `CC(=O)O[C@@H]1[C@H](O)[C@]2(C)C(=CC[C@@H]3[C@@]4(C)CCC(=O)C(C)(C)[C@@H]4CC[C@]32C)[C@@H]2CC(C)(C)C[C@H](O)[C@]12CO`, the viability at 24 h, 10 µM in data set [1] is more than 90%. For the same molecule, the IC50 in data set [2] is 20 µM. Regarding `CC(=O)O[C@H]1[C@@H](O)[C@@]2(CO)[C@@H](O)CC(C)(C)C[C@H]2C2=CC[C@@H]3[C@@]4(C)CCC(=O)C(C)(C)[C@@H]4CC[C@@]3(C)[C@@]21C`, the viability at 24 h, 10 µM in data set [1] was more than 90%. Besides, the IC50 in data set [2] came to 44.4 µM. The corresponding values for `C[C@H]1[C@H](C)CC[C@]2(C)CC[C@]3(C)C(=CC[C@@H]4[C@@]5(C)CC[C@H](O)C(C)(C)[C@@H]5CC[C@]43C)[C@H]12` are more than 90% and 19.3 µM. Regarding `CC1(C)C[C@H](O)[C@]2(CO)[C@H](O)[C@H](O)[C@]3(C)C(=CC[C@@H]4[C@@]5(C)CC[C@H](O)C(C)(C)[C@@H]5CC[C@]43C)[C@@H]2C1`, the viability at 24 h, 10 µM in data set [1] is more than 90%. Besides, the half-inhibitory concentration (IC50) in data set [2] amounted to 16.8 µM. For `C=C(C)[C@@H]1CC[C@]2(C)CC[C@]3(C)[C@H](CC[C@@H]4[C@@]5(C)CC[C@H](O)C(C)(C)[C@@H]5CC[C@]43C)[C@@H]12` [LUPEOL] the same measures were more than 90% and 3.68 µM. For `CC1(C)CC[C@]2(C(=O)O)CC[C@]3(C)C(=CC[C@@H]4[C@@]5(C)CC[C@H](O)C(C)(C)[C@@H]5CC[C@]43C)[C@@H]2C1` [OLEANOLIC_ACID], the viability at 24 h, 10 µM in data set [1] is more than 90%.

Regarding `CC1(C)CC[C@]2(C)CC[C@]3(C)C(=CC[C@@H]4[C@@]5(C)CC[C@H](O)C(C)(C)[C@@H]5CC[C@]43C)[C@@H]2C1` [beta-AMYRIN], the viability at 24 h, 10 µM in data set [1] was more than 90%. Besides, the 50% inhibitory concentration (IC50) in data set [2] was more than 100 µM.
